{
  "source": "paper PMC10786778",
  "about": "(Diabetes Therapy, 2023)",
  "key": {"QT interval [1]": {"tested_on": "QT interval", "conditions": "cited from earlier work"}, "fasting plasma glucose": {"tested_on": "fasting plasma glucose", "test": "Fasting plasma glucose in T2DM patients", "assay_type": "in vivo, human", "outline": "(§1)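 48 Chinese adults with T2DM, untreated with hypoglycemic agents for 3 months, randomized double-blind to placebo or 10, 25 or 50 mg oral tablets. Dosing was once every 2 weeks for 12 weeks (six doses), with 240.0 mL water, fasted on days 1 and 29. Values were measured by each site's standard procedure, compared with baseline or placebo, and summarized descriptively (mean, SD, median, range).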"}, "glucagon": {"tested_on": "glucagon", "test": "Plasma glucagon level", "assay_type": "in vivo, human"}, "Safety and tolerability": {"test": "Safety and tolerability", "assay_type": "in vivo, human", "outline": "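Safety in 48 T2DM patients given placebo or 10/25/50 mg tablets orally every 2 weeks for 12 weeks, then 2 weeks of safety follow-up. Monitoring covered adverse events, physical examination, blood and urine routine, biochemistry, amylase and lipase, vital signs, 12-lead ECG and hypoglycemic events. ADR incidence was tabulated per dose group and graded by severity.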"}, "[2]": {"test": "Plasma pharmacokinetics of HSK7653 after first and last oral dose", "assay_type": "in vivo, human"}, "C-peptide": {"tested_on": "C-peptide", "test": "Serum C-peptide level", "assay_type": "in vivo, human", "outline": "as §1"}, "[3]": {"conditions": "mass balance study; ref CTR20201559; cited from earlier work"}, "HbA1c": {"tested_on": "HbA1c", "test": "HbA1c change in T2DM patients", "assay_type": "in vivo, human", "outline": "as §1"}, "[4]": {"tested_on": "glycosylated albumin (GA)", "test": "Glycated albumin", "assay_type": "in vivo, human", "outline": "as §1"}, "QT interval [5]": {"tested_on": "QT interval", "test": "Plasma concentration QT analysis of single dose in healthy subjects", "assay_type": "in vivo, human", "conditions": "dose of 25 mg or less every two weeks"}, "[6]": {"conditions": "day 85, 50 mg, among 11 subjects"}},
  "note": "Entries after “also recorded” stand apart in the source; their conditions may differ. Where two headings read alike, the source gives them in different places.",
  "data": [
    {"smiles": "CC#CCn1c(N2CCC[C@@H](N)C2)nc2c1c(=O)n(Cc1nc(C)c3ccccc3n1)c(=O)n2C", "note": "[linagliptin]", "values": [
      {"measurement": "effect on QTc interval", "setting": "QT interval [1]; doses of 5 and 100 mg, compared with placebo", "result": "did not increase the QTc interval"}
    ]},
    {"smiles": "CS(=O)(=O)n1cc2c(n1)CN([C@@H]1C[C@H](N)[C@@H](c3cc(F)ccc3F)O[C@@H]1C(F)(F)F)C2", "note": "[HSK7653, (2R,3S,5R,6S)-2-(2,5-difluorophenyl)-5-[2-(methylsulfonyl)-2,6-dihydropyrrolo[3,4-c]pyrazol-5(4H)-yl]-6-(trifluoromethyl)-tetrahydro-2H-pyran-3-amine]", "values": [
      {"measurement": "fasting blood glucose lower than baseline by", "setting": "fasting plasma glucose; day 43, 10 mg", "result": 0.7, "unit": "mmol/L"},
      {"measurement": "mean fasting blood glucose", "setting": "fasting plasma glucose; day 43, 10 mg", "result": 9.2, "unit": "mmol/L"},
      {"measurement": "fasting blood glucose lower than baseline by", "setting": "fasting plasma glucose; day 43, 25 mg", "result": 0.5, "unit": "mmol/L"},
      {"measurement": "mean fasting blood glucose", "setting": "fasting plasma glucose; day 43, 25 mg", "result": 8.1, "unit": "mmol/L"},
      {"measurement": "fasting blood glucose increased from baseline by", "setting": "fasting plasma glucose; day 43, 50 mg", "result": 0.8, "unit": "mmol/L"},
      {"measurement": "fasting blood glucose decreased compared with the baseline by", "setting": "fasting plasma glucose; day 85, 10 mg", "result": 0.7, "unit": "mmol/L"},
      {"measurement": "mean fasting blood glucose", "setting": "fasting plasma glucose; day 85, 10 mg", "result": 9.2, "unit": "mmol/L"},
      {"measurement": "fasting blood glucose decreased compared with the baseline by", "setting": "fasting plasma glucose; day 85, 25 mg", "result": 0.2, "unit": "mmol/L"},
      {"measurement": "mean fasting blood glucose", "setting": "fasting plasma glucose; day 85, 25 mg", "result": 8.5, "unit": "mmol/L"},
      {"measurement": "glucagon level with increasing treatment time", "setting": "glucagon; 10 mg dose group, 90–180 min after meal", "result": "gradually decreased to below the level of the placebo group"},
      {"measurement": "glucagon level compared with the placebo group", "setting": "glucagon; 25 and 50 mg dose groups, during treatment", "result": "lower than the placebo group during treatment"},
      {"measurement": "incidence of ADR", "setting": "Safety and tolerability; 10 mg dose group", "result": 33.3, "unit": "%"},
      {"measurement": "incidence of TEAEs", "setting": "Safety and tolerability; 10 mg dose group", "result": 58.3, "unit": "%"},
      {"measurement": "incidence of ADR", "setting": "Safety and tolerability; 25 mg dose group", "result": 58.3, "unit": "%"},
      {"measurement": "incidence of TEAEs", "setting": "Safety and tolerability; 25 mg dose group", "result": 91.7, "unit": "%"},
      {"measurement": "incidence of ADR", "setting": "Safety and tolerability; 50 mg dose group", "result": 75.0, "unit": "%"},
      {"measurement": "incidence of TEAEs", "setting": "Safety and tolerability; 50 mg dose group", "result": 83.3, "unit": "%"},
      {"measurement": "serious adverse events", "setting": "Safety and tolerability; 10–50 mg once every two weeks", "result": "no serious adverse events"},
      {"measurement": "ADR incidence: anemia", "setting": "Safety and tolerability; HSK7653 dose group total", "result": 5.6, "unit": "%"},
      {"measurement": "ADR incidence: decreased T wave amplitude of ECG", "setting": "Safety and tolerability; HSK7653 dose group total", "result": 5.6, "unit": "%"},
      {"measurement": "ADR incidence: dizziness", "setting": "Safety and tolerability; HSK7653 dose group total", "result": 2.8, "unit": "%"},
      {"measurement": "ADR incidence: dyspepsia", "setting": "Safety and tolerability; HSK7653 dose group total", "result": 11.1, "unit": "%"},
      {"measurement": "ADR incidence: electrocardiogram T wave abnormal", "setting": "Safety and tolerability; HSK7653 dose group total", "result": 8.3, "unit": "%"},
      {"measurement": "ADR incidence: hyperbilirubinemia", "setting": "Safety and tolerability; HSK7653 dose group total", "result": 5.6, "unit": "%"},
      {"measurement": "ADR incidence: hyperlipidemia", "setting": "Safety and tolerability; HSK7653 dose group total", "result": 8.3, "unit": "%"},
      {"measurement": "ADR incidence: hypertriglyceridemia", "setting": "Safety and tolerability; HSK7653 dose group total", "result": 11.1, "unit": "%"},
      {"measurement": "ADR incidence: increased blood bilirubin", "setting": "Safety and tolerability; HSK7653 dose group total", "result": 5.6, "unit": "%"},
      {"measurement": "ADR incidence: positive urine red blood cells", "setting": "Safety and tolerability; HSK7653 dose group total", "result": 5.6, "unit": "%"},
      {"measurement": "ADR incidence: upper respiratory tract infection", "setting": "Safety and tolerability; HSK7653 dose group total", "result": 5.6, "unit": "%"},
      {"measurement": "ADR incidence: urinary tract infection", "setting": "Safety and tolerability; HSK7653 dose group total", "result": 8.3, "unit": "%"},
      {"measurement": "ADR incidence: white blood cells urine positive", "setting": "Safety and tolerability; HSK7653 dose group total", "result": 8.3, "unit": "%"},
      {"measurement": "ADR incidence: prolonged QT interval of ECG", "setting": "Safety and tolerability; HSK7653 dose group total (4/36)", "result": 11.1, "unit": "%"},
      {"measurement": "tolerability", "setting": "Safety and tolerability; doses of 10–50 mg, Chinese T2DM subjects", "result": "well tolerated and safe"},
      {"measurement": "accumulation in vivo", "setting": "[2]; 10–50 mg every two weeks", "result": "not accumulated in vivo; also recorded: did not accumulated in body"},
      {"measurement": "mean Rac_AUC", "setting": "[2]; 10–50 mg every two weeks", "result": "1.0–1.1"},
      {"measurement": "mean Rac_Cmax", "setting": "[2]; 10–50 mg every two weeks", "result": "0.9–1.0"},
      {"measurement": "Tmax", "setting": "[2]; human, plasma, oral, 10 mg, Tmax, median (min, max), multiple (last dose)", "result": 1, "unit": "h"},
      {"measurement": "Cmax", "setting": "[2]; human, plasma, oral, 25 mg, Cmax, mean ± SD (CV%), multiple (last dose)", "result": 411, "unit": "ng/mL"},
      {"measurement": "Tmax", "setting": "[2]; human, plasma, oral, 25 mg, Tmax, median (min, max), single (first dose)", "result": 2, "unit": "h"},
      {"measurement": "Vd/F", "setting": "[2]; human, plasma, po", "result": "61.1 to 81.9", "unit": "L"},
      {"measurement": "half-life", "setting": "[2]; human, plasma, po", "result": "64 to 87", "unit": "h"},
      {"measurement": "Tmax", "setting": "[2]; human, plasma, po, median Tmax, dose range 10–50 mg", "result": "1 to 3", "unit": "h"},
      {"measurement": "level of C-peptide with increasing treatment time", "setting": "C-peptide; 10 mg dose group", "result": "gradually increased to a similar level as the placebo group"},
      {"measurement": "level of C-peptide compared with the placebo group", "setting": "C-peptide; 25 and 50 mg dose groups", "result": "no significant change"},
      {"measurement": "fecal excretion", "setting": "[3]", "result": 7.4, "unit": "%"},
      {"measurement": "hepatic metabolism, metabolites in feces", "setting": "[3]", "result": 5.7, "unit": "%"},
      {"measurement": "hepatic metabolism, metabolites in urine", "setting": "[3]", "result": 9.7, "unit": "%"},
      {"measurement": "renal excretion", "setting": "[3]", "result": 68.1, "unit": "%"},
      {"measurement": "HbA1c, Mean ± SD", "setting": "HbA1c; Day 43, 10 mg", "result": "7.7 ± 0.4"},
      {"measurement": "HbA1c, Mean ± SD", "setting": "HbA1c; Day 43, 25 mg", "result": "7.5 ± 0.6"},
      {"measurement": "HbA1c, Mean ± SD", "setting": "HbA1c; Day 43, 50 mg", "result": "8.3 ± 1.0"},
      {"measurement": "HbA1c, Mean ± SD", "setting": "HbA1c; Day 85, 10 mg", "result": "7.3 ± 0.3"},
      {"measurement": "HbA1c, Mean ± SD", "setting": "HbA1c; Day 85, 25 mg", "result": "7.4 ± 0.7"},
      {"measurement": "HbA1c, Mean ± SD", "setting": "HbA1c; Day 85, 50 mg", "result": "8.4 ± 1.1"},
      {"measurement": "subjects with HbA1c decreased significantly", "setting": "HbA1c; [6]", "result": 5, "unit": "subjects"},
      {"measurement": "subjects with HbA1c increased compared with baseline", "setting": "HbA1c; [6]", "result": 6, "unit": "subjects"},
      {"measurement": "GA level lower than the baseline by", "setting": "[4]; day 43, 10 mg", "result": 2.3, "unit": "%"},
      {"measurement": "mean GA value", "setting": "[4]; day 43, 10 mg", "result": 21.2, "unit": "%"},
      {"measurement": "GA level lower than the baseline by", "setting": "[4]; day 43, 25 mg", "result": 0.8, "unit": "%"},
      {"measurement": "mean GA value", "setting": "[4]; day 43, 25 mg", "result": 21.0, "unit": "%"},
      {"measurement": "GA level higher than the baseline by", "setting": "[4]; day 43, 50 mg", "result": 0.4, "unit": "%"},
      {"measurement": "mean GA value", "setting": "[4]; day 43, 50 mg", "result": 23.6, "unit": "%"},
      {"measurement": "mean GA value", "setting": "[4]; day 85, 10 mg", "result": 20.0, "unit": "%"},
      {"measurement": "mean GA value", "setting": "[4]; day 85, 25 mg", "result": 20.5, "unit": "%"},
      {"measurement": "mean GA value", "setting": "[4]; day 85, 50 mg", "result": 24.2, "unit": "%"},
      {"measurement": "risk of prolongation of QT interval", "setting": "QT interval [5]", "result": "no significant risk of prolongation of QT interval"}
    ]},
    {"smiles": "N[C@@H](CC(=O)N1CCn2c(nnc2C(F)(F)F)C1)Cc1cc(F)c(F)cc1F", "note": "[sitagliptin]", "values": [
      {"measurement": "effect on QTc interval", "setting": "QT interval [1]; clinical dose 100 mg", "result": "does not correlate with an increase in QTc interval"},
      {"measurement": "effect on QT interval", "setting": "QT interval [1]; super-therapeutic dose of 800 mg, clinical significance not significant", "result": "the QT interval is prolonged"}
    ]},
    {"smiles": "Cc1cc(N2CCN([C@@H]3CN[C@H](C(=O)N4CCSC4)C3)CC2)n(-c2ccccc2)n1", "note": "[Teneligliptin]", "values": [
      {"measurement": "effect on QT interval", "setting": "QT interval [1]; only at 4 times the normal dose (160.0 mg/day)", "result": "significantly prolonged the QT interval"}
    ]}
  ]
}
